# Source: ChEMBL document CHEMBL1141764, “Pentasaccharide glycosides from the roots of Ipomoea murucoides” (2005)
# Active and inactive are the calls of the source. No cut-off for these calls is given here.
# Columns and labels:
# Type in all cases: functional
# HCT-15 = experiment: Cytotoxicity against human HCT15 cells after 72 hrs; conditions: for EC50: HCT-15, 72 h, read-out: ED50 (the source's name)
# Method in brief: (§1)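 Cells kept in RPMI with 10% FBS at 37 °C, 5% CO2, humidified. Log-phase cells exposed in triplicate to 1.0-100 µg/mL for 72 h at 37 °C. Cell density read by protein analysis. ED50 (dose giving 50% inhibition of control growth) estimated from semilog plot of concentration (µg/mL) versus percent viable cells.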
# OVCAR-5 = experiment: Cytotoxicity against human OVCAR5 cells after 72 hrs; conditions: OVCAR-5, 72 h, read-out: ED50 (the source's name); method in brief: as §1
# UISO-SQC1 = experiment: (§2) Cytotoxicity against human UISO-SQC1 cells after 72 hrs; method in brief: as §1
# [1] = as §2; conditions: UISO-SQC1, 72 h, read-out: ED50 (the source's name); method in brief: as §1
SMILES,Activity (HCT-15),EC50 (OVCAR-5) [mg/L],Activity (UISO-SQC1),EC50 (HCT-15) [mg/L],EC50 [1] [mg/L]
CCCCCCCCCCCC(=O)O[C@H]1[C@H](O[C@@H]2[C@@H](O)[C@H]3OC(=O)CCCCCCCCCC(CCCCC)O[C@@H]4O[C@H](C)[C@@H](O)[C@H](O)[C@H]4OC3O[C@H]2C)O[C@@H](C)[C@H](O[C@@H]2O[C@@H](C)[C@H](OC(C)=O)[C@@H](O)[C@H]2O[C@@H]2O[C@H](CO)[C@@H](O)[C@H](O)[C@H]2O)[C@H]1O (stereo not given in full) [MURUCIN 1],inactive,5,inactive,,
CCCCCCCCCCCC(=O)O[C@H]1[C@H](O[C@@H]2[C@@H](O)[C@H]3OC(=O)CCCCCCCCCC(CCCCC)O[C@@H]4O[C@H](C)[C@@H](O)[C@H](O)[C@H]4OC3O[C@H]2C)O[C@@H](C)[C@H](O[C@@H]2O[C@@H](C)[C@H](OC(=O)CC)[C@@H](O)[C@H]2O[C@@H]2O[C@H](CO)[C@@H](O)[C@H](O)[C@H]2O)[C@H]1O (stereo not given in full) [MURUCIN 2],,> 20,,> 20,> 20
CCCCCCCCCCCC(=O)O[C@H]1[C@H](O[C@@H]2[C@@H](O)[C@H]3OC(=O)CCCCCCCCCC(CCCCC)O[C@@H]4O[C@H](C)[C@@H](O)[C@H](O)[C@H]4OC3O[C@H]2C)O[C@@H](C)[C@H](O[C@@H]2O[C@@H](C)[C@H](OC(=O)CCC)[C@@H](O)[C@H]2O[C@@H]2O[C@H](CO)[C@@H](O)[C@H](O)[C@H]2O)[C@H]1O (stereo not given in full) [MURUCIN 3],,> 20,,> 20,> 20
CCCCCCCCCCCC(=O)O[C@H]1[C@H](O[C@@H]2[C@@H](O)[C@H]3OC(=O)CCCCCCCCCC(CCCCC)O[C@@H]4O[C@H](C)[C@@H](O)[C@H](O)[C@H]4OC3O[C@H]2C)O[C@@H](C)[C@H](O[C@@H]2O[C@@H](C)[C@H](OC(=O)C(C)CC)[C@@H](O)[C@H]2O[C@@H]2O[C@H](CO)[C@@H](O)[C@H](O)[C@H]2O)[C@H]1O (stereo not given in full) [MURUCIN 4],,> 20,,> 20,> 20
CCCCCCCCCCCC(=O)O[C@H]1[C@H](O[C@@H]2[C@@H](O)[C@H]3OC(=O)CCCCCCCCCC(CCCCC)O[C@@H]4O[C@H](C)[C@@H](O)[C@H](O)[C@H]4OC3O[C@H]2C)O[C@@H](C)[C@H](O[C@@H]2O[C@@H](C)[C@H](OC(=O)C(C)C(C)O)[C@@H](O)[C@H]2O[C@@H]2O[C@H](CO)[C@@H](O)[C@H](O)[C@H]2O)[C@H]1O (stereo not given in full) [MURUCIN 5],,> 20,,> 20,> 20
